Results from ChEMBL document CHEMBL4020840, “Synthesis and Biological Evaluation of Selenium-Containing 4-Anilinoquinazoline Derivatives as Novel Antimitotic Agents” (J Med Chem, 2018).
Calls of active or inactive are those of the source. No cut-off for these calls is given here.

Key:
[1] = system: A549; assay: Growth inhibition of human A549 cells after 48 hrs by MTT assay; type: functional, cell-based; details: A549, 48 h
[2] = system: BJ; assay: Antiproliferative activity against human BJ cells after 48 hrs by MTT assay; type: cell-based
Procedure, shortened: (§1)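 MTT assay: log-phase cells plated at 5 × 10³/well for 24 h, then exposed to a range of test concentrations for 48 h. MTT (5 mg/mL) added for 4 h, formazan dissolved in DMSO, absorbance read at 570 nm. IC50 is the concentration giving 50% growth inhibition, from dose-response curves; at least three independent experiments, mean ± SE.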

[3] = system: A549; assay: Cell cycle arrest in human A549 cells assessed as accumulation at G2/M phase at 4 nM after 24 hrs by propidium iodide staining based flow cytometry (reference value: 10.13%); type: functional
Procedure, shortened: (§2)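 A549 seeded in six-well plates at 3 × 10⁵ cells/well and treated for 12 or 24 h; vehicle 0.01% DMSO. Cells fixed overnight in ice-cold 70% ethanol, treated with RNase A at 37 °C for 30 min, then stained with PI at 4 °C for 30 min. About 10 000 events acquired by flow cytometry at 488 nm; three experiments.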

[4] = system: HeLa; assay: Antiproliferative activity against human HeLa cells after 48 hrs by MTT assay; type: functional, cell-based; procedure, shortened: as §1
[5] = system: A549; assay: Induction of apoptosis in human A549 cells assessed as late apoptotic cells at 4 nM after 48 hrs by Annexin V-FITC/propidium iodide staining based flow cytometry (reference value: 0.03%); type: functional
[6] = system: A549; assay: Induction of apoptosis in human A549 cells assessed as necrotic cells at 2 nM after 48 hrs by Annexin V-FITC/propidium iodide staining based flow cytometry relative to control; type: functional
[7] = system: A549; assay: Cell cycle arrest in human A549 cells assessed as accumulation at G2/M phase at 4 nM after 12 hrs by propidium iodide staining based flow cytometry (reference value: 10.13%); type: functional; procedure, shortened: as §2
[8] = Resistance factor, ratio of IC50 for human A549/CDDP cells to IC50 for human A549 cells; type: functional
Procedure, shortened: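 MTT assay: log-phase cells were seeded at 5 × 10³/well for 24 h, then exposed to a concentration series for 48 h. MTT (5 mg/mL) was added for 4 h, formazan was dissolved in DMSO, and A570 was read. IC50 values came from dose–response curves of at least three independent experiments. Resistance factor = IC50 in the resistant line / IC50 in the parental sensitive line.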

[9] = system: LoVo; assay: Growth inhibition of human LoVo cells after 48 hrs by MTT assay; type: functional, cell-based; procedure, shortened: as §1
[10] = system: A549; assay: Induction of apoptosis in human A549 cells assessed as live cells at 2 nM after 48 hrs by Annexin V-FITC/propidium iodide staining based flow cytometry (reference value: 98.49%); type: functional
[11] = system: A549; assay: Induction of apoptosis in human A549 cells assessed as live cells at 2 nM after 24 hrs by Annexin V-FITC/propidium iodide staining based flow cytometry (reference value: 98.84%); type: functional
[12] = system: HCT-116; assay: Growth inhibition of human HCT116 cells after 48 hrs by MTT assay; type: functional, cell-based; details: HCT-116, 48 h; procedure, shortened: as §1
[13] = system: A549; assay: Induction of apoptosis in human A549 cells assessed as necrotic cells at 4 nM after 24 hrs by Annexin V-FITC/propidium iodide staining based flow cytometry (reference value: 0.10%); type: functional
[14] = system: MDA-MB-231; assay: Growth inhibition of human MDA-MB-231 cells after 48 hrs by MTT assay; type: functional, cell-based; details: MDA-MB-231, 48 h; procedure, shortened: as §1
[15] = system: A549; assay: Induction of apoptosis in human A549 cells assessed as early apoptotic cells at 4 nM after 24 hrs by Annexin V-FITC/propidium iodide staining based flow cytometry (reference value: 0.98%); type: functional
[16] = system: A549; assay: Induction of apoptosis in human A549 cells assessed as late apoptotic cells at 2 nM after 48 hrs by Annexin V-FITC/propidium iodide staining based flow cytometry (reference value: 0.03%); type: functional
[17] = system: A549; assay: Induction of apoptosis in human A549 cells assessed as necrotic cells at 2 nM after 24 hrs by Annexin V-FITC/propidium iodide staining based flow cytometry (reference value: 0.10%); type: functional
[18] = system: A549; assay: Induction of apoptosis in human A549 cells assessed as late apoptotic cells at 2 nM after 24 hrs by Annexin V-FITC/propidium iodide staining based flow cytometry (reference value: 0.08%); type: functional
[19] = Selectivity index, ratio of IC50 for human LO2 cells to IC50 for human A549 cells; type: functional
Procedure, shortened: (§3)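 MTT assay in normal cells and A549: seeding at 5 × 10³ cells/well for 24 h, 48 h compound exposure, then 5 mg/mL MTT for 4 h, DMSO solubilisation and absorbance at 570 nm. IC50 values came from dose–response curves of at least three independent experiments. Selectivity ratio = IC50 in normal cells / IC50 in A549.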

[20] = Growth inhibition of human HepG2/DOX cells after 48 hrs by MTT assay; type: functional, cell-based; procedure, shortened: as §1
[21] = (§4) Inhibition of porcine brain tubulin polymerization measured every 60 secs for 90 mins by DAPI staining based fluorescence assay; set-up: species or system Sus scrofa
Procedure, shortened: (§5)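 Purified tubulin was tested in a kit assay. Final buffer: 80 mM PIPES sesquisodium (pH 6.9), 2.0 mM MgCl₂, 0.5 mM EGTA, 1 mM GTP, 10.2% glycerol. Compound (0.1–10 μM) was prewarmed at 37 °C for 1 min before tubulin was added. DAPI reporter fluorescence (ex 340 / em 410 nm) was read every 60 s for 90 min. Area under the curve gave percent inhibition versus control and the IC50.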

[22] = system: MCF7; assay: Antiproliferative activity against human MCF7 cells after 48 hrs by MTT assay; type: functional, cell-based; details: MCF7, 48 h; procedure, shortened: as §1
[23] = Selectivity index, ratio of IC50 for human BJ cells to IC50 for human A549 cells; type: functional; procedure, shortened: as §3
[24] = system: A549; assay: Induction of apoptosis in human A549 cells assessed as live cells at 4 nM after 48 hrs by Annexin V-FITC/propidium iodide staining based flow cytometry (reference value: 98.49%); type: functional
[25] = system: MGC-803; assay: Antiproliferative activity against human MGC803 cells after 48 hrs by MTT assay; type: functional, cell-based; details: MGC-803, 48 h; procedure, shortened: as §1
[26] = system: A549; assay: Induction of apoptosis in human A549 cells assessed as early apoptotic cells at 4 nM after 48 hrs by Annexin V-FITC/propidium iodide staining based flow cytometry (reference value: 1.48%); type: functional
[27] = system: A549; assay: Induction of apoptosis in human A549 cells assessed as live cells at 4 nM after 24 hrs by Annexin V-FITC/propidium iodide staining based flow cytometry (reference value: 98.84%); type: functional
[28] = system: A549/CDDP; assay: Growth inhibition of human A549/CDDP cells after 48 hrs by MTT assay; type: functional, cell-based; procedure, shortened: as §1
[29] = system: A549; assay: Induction of apoptosis in human A549 cells assessed as late apoptotic cells at 4 nM after 24 hrs by Annexin V-FITC/propidium iodide staining based flow cytometry (reference value: 0.08%); type: functional
[30] = system: A549; assay: Induction of apoptosis in human A549 cells assessed as early apoptotic cells at 2 nM after 48 hrs by Annexin V-FITC/propidium iodide staining based flow cytometry (reference value: 1.48%); type: functional
[31] = system: L02; assay: Antiproliferative activity against human LO2 cells after 48 hrs by MTT assay; type: cell-based; details: L02, 48 h; procedure, shortened: as §1
[32] = Antiproliferative activity against HLF after 48 hrs by MTT assay; type: cell-based; details: Homo sapiens; procedure, shortened: as §1
[33] = Selectivity index, ratio of IC50 for HLF to IC50 for human A549 cells; procedure, shortened: as §3
[34] = system: A549; assay: Induction of apoptosis in human A549 cells assessed as necrotic cells at 4 nM after 48 hrs by Annexin V-FITC/propidium iodide staining based flow cytometry relative to control; type: functional
[35] = system: RKO; assay: Growth inhibition of human RKO cells after 48 hrs by MTT assay; type: functional, cell-based; procedure, shortened: as §1
[36] = system: HepG2; assay: Growth inhibition of human HepG2 cells after 48 hrs by MTT assay; type: functional, cell-based; details: HepG2, 48 h; procedure, shortened: as §1
[37] = system: A549; assay: Induction of apoptosis in human A549 cells assessed as early apoptotic cells at 2 nM after 24 hrs by Annexin V-FITC/propidium iodide staining based flow cytometry (reference value: 0.98%); type: functional
[38] = system: A549; assay: Induction of apoptosis in human A549 cells assessed as upregulation of Bax level at 2 to 4 nM after 24 to 48 hrs by Western blot method; type: functional, cell-based
Procedure, shortened: (§6)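 A549 seeded in 60 mm dishes at 5 × 10⁵ cells and treated for 24 or 48 h. Lysed in RIPA buffer on ice for 30 min and spun at 12 500g. Protein measured by BCA; 40 μg run on 8−12% SDS−PAGE and moved to nitrocellulose. Blocked in 5% milk, primary antibodies at 4 °C overnight, HRP secondary 2 h, ECL detection.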

[39] = system: A549; assay: Induction of apoptosis in human A549 cells assessed as upregulation of Bad level at 2 to 4 nM after 24 to 48 hrs by Western blot method; type: functional, cell-based; procedure, shortened: as §6
[40] = system: A549; assay: Cell cycle arrest in human A549 cells assessed as accumulation at G2/M phase up to 24 hrs by propidium iodide staining based flow cytometry; type: functional; procedure, shortened: as §2
[41] = system: A549; assay: Antimigratory activity against human A549 cells assessed as suppression of wound healing at 4 nM after 24 hrs by phase contrast microscopic method; type: functional, cell-based
Procedure, shortened: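 Scratch wound assay: A549 plated at 5 × 10⁴ cells/dish and grown 24 h before scraping with a 10 μL tip. Medium then swapped to serum-free DMEM containing compound (4 nM) for 24 h. After a PBS wash, wound images taken at 0 and 24 h; at least three independent experiments.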

[42] = system: A549; assay: Cell cycle arrest in human A549 cells assessed as decrease in G1 phase at 4 nM up to 24 hrs by propidium iodide staining based flow cytometry; type: functional; procedure, shortened: as §2
[43] = system: A549; assay: Cell cycle arrest in human A549 cells assessed as decrease in S phase at 4 nM up to 24 hrs by propidium iodide staining based flow cytometry; type: functional; procedure, shortened: as §2
[44] = organism: Sus scrofa; assay: as §4; procedure, shortened: as §5
[45] = system: A549; assay: Induction of apoptosis in human A549 cells assessed as downregulation of Bcl2 level at 2 to 4 nM after 24 to 48 hrs by Western blot method; type: functional, cell-based; procedure, shortened: as §6

C[Se]c1ccc(N(C)c2nc(C)nc3ccccc23)cc1F
IC50 [1]: 2 nM
IC50 [2]: 19 nM
Activity [3]: 79.71%
IC50 [4]: 5 nM
Activity [5]: 25.29%
Activity [6]: 7.34%
Activity [7]: 60.89%
Ratio IC50 [8]: 3.67
IC50 [9]: 9 nM
Activity [10]: 63.84%
Activity [11]: 85.06%
IC50 [12]: 6 nM
Activity [13]: 0.78%
IC50 [14]: 5 nM
Activity [15]: 36.98%
Activity [16]: 16.6%
Activity [17]: 1.52%
Activity [18]: 2.46%
Ratio IC50 [19]: 8
IC50 [20]: 5 nM
IC50 [21]: 1270 nM
IC50 [22]: 9 nM
Ratio IC50 [23]: 9.5
Activity [24]: 34.36%
IC50 [25]: 7 nM
Activity [26]: 27.52%
Activity [27]: 60.27%
IC50 [28]: 11 nM
Activity [29]: 1.97%
Activity [30]: 12.22%
IC50 [31]: 16 nM
IC50 [32]: 19 nM
Ratio IC50 [33]: 9.5
Activity [34]: 12.82%
IC50 [35]: 7 nM
IC50 [36]: 4 nM
Activity [37]: 10.96%

Cc1nc(N(C)c2ccc([Se]C#N)cc2)c2ccccc2n1
Activity [38]: Active
Activity [39]: Active
Activity [40]: Dose-dependent effect
Activity [41]: Active
Activity [42]: Active
Activity [43]: Active
inhibition [44]: Dose-dependent effect
Activity [45]: Active
